ChEMBL document CHEMBL1126796, “2-(Alkylamino)nicotinic acid and analogs. Potent angiotensin II antagonists” (J Med Chem, 1993)

Assays:
[1] = biological target: T1, Type-1 angiotensin II receptor (Oryctolagus cuniculus, UniProt P34976); assay: Antagonistic ability of angiotensin II to contract rabbit aorta; format: functional, tissue-based; details: read-out: pA2 (converted)
T1 sequence (P34976 whole entry): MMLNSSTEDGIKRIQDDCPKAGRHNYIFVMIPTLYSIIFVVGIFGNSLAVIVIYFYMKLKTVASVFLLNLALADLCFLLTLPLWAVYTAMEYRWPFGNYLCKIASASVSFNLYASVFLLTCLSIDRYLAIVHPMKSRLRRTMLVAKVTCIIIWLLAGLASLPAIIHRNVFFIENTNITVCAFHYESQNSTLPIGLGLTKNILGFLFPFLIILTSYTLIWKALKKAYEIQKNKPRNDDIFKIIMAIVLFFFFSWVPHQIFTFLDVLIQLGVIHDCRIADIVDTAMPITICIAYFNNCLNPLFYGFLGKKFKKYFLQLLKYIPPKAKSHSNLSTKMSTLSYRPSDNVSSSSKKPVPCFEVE
Procedure, shortened: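 Angiotensin II contraction of rabbit aortic rings. Full pA2 from several drug concentrations by Schild plot (log drug concentration vs log(EC50 ratio-1)); EC50 ratio is the angiotensin II EC50 with drug over that without drug.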

[2] = Cmax value after oral dose of 3.87 mg/kg; format: ADME, organism-based; set-up: dose 3.87 mg/kg, route oral; details: in vivo
Procedure, shortened: (§1)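 Male Sprague-Dawley-derived rats were dosed with compound in normal saline (1 mL/kg), by gavage or as a slow IV bolus into the jugular vein. Heparinized tail-vein blood was taken at 0.25-24 h, extracted liquid-liquid and assayed by reverse-phase HPLC. Cmax is the observed peak concentration and AUC is mean (SEM). F compares oral with IV AUC, corrected for dose and assuming dose proportionality.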

[3] = system: Rattus norvegicus; assay: % decrease in blood pressure after 4 hours at a dose of 10 mg/kg in male rats by using Renal artery hypertensive model; format: functional
Procedure, shortened: (§2)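 Male Sprague-Dawley rats (300-350 g) were made hypertensive by renal artery ligation and used on day 6 or 7 after ligation. Arterial pressure was measured from an indwelling femoral artery catheter, with blood pressure and heart rate recorded on line. Read-out is % decrease in blood pressure at 4 h, ±SEM, with number of rats.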

[4] = Half-life period of compound after intravenous dose of 3.87 mg/kg; format: ADME, organism-based; set-up: dose 3.87 mg/kg, route intravenous; details: in vivo
Procedure, shortened: (§3)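 Male Sprague-Dawley-derived rats. Compound was given in normal saline at 1 mL/kg, either as a slow iv bolus into the jugular vein or orally by gavage. Plasma underwent liquid-liquid extraction and reverse-phase HPLC. Terminal elimination half-life and time of observed peak concentration were taken from the profiles.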

[5] = Area under curve after oral dose of 3.87 mg/kg; format: ADME, organism-based; set-up: dose 3.87 mg/kg, route oral; details: in vivo; procedure, shortened: as §1
[6] = Volume of distribution of central compartment (dose+ plasma concentration at time zero) after intravenous dose of 3.87 mg/kg; format: ADME, organism-based; set-up: dose 3.87 mg/kg, route intravenous; details: read-out: VI
Procedure, shortened: (§4)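 Jugular-vein slow iv bolus (normal saline, 1 mL/kg) in male Sprague-Dawley-derived rats. Plasma was sampled via the tail vein at 0.1–24 h and measured by reverse-phase HPLC after liquid-liquid extraction. Central volume was taken as dose divided by plasma concentration at time zero. Terminal-phase volume was derived from clearance and the plasma elimination rate constant.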

[7] = Tmax value after oral dose of 3.87 mg/kg; format: ADME, organism-based; set-up: dose 3.87 mg/kg, route oral; details: in vivo; procedure, shortened: as §3
[8] = Tmax value after oral dose of […]; format: ADME, organism-based; details: in vivo
[9] = Bioavailability after oral dose of 3.87 mg/kg; format: ADME, organism-based; details: eutheria, in vivo; procedure, shortened: as §1
[10] = Volume of distribution of the terminal phase (CLp+ plasma elimination rate constant) after intravenous dose of 3.87 mg/kg; format: ADME, organism-based; set-up: dose 3.87 mg/kg, route intravenous; details: read-out: Vbeta; procedure, shortened: as §4
[11] = Area under curve after oral dose of 10 mg/kg; format: ADME, organism-based; set-up: dose 10 mg/kg, route oral; details: in vivo; procedure, shortened: as §1
[12] = Area under curve after oral dose of […]; format: ADME, organism-based; details: in vivo
[13] = system: Rattus norvegicus; assay: % decrease in blood pressure after 4 hours in male rats at a dose of 3 mg/kg by using Renal artery hypertensive model; format: functional; procedure, shortened: as §2
[14] = Cmax value after oral dose of 10 mg/kg; format: ADME, organism-based; set-up: dose 10 mg/kg, route oral; details: in vivo; procedure, shortened: as §1
[15] = biological target: T2, Type-1 angiotensin II receptor A (Rattus norvegicus, UniProt P25095); assay: Binding affinity against angiotensin II receptor from rat liver
T2 sequence (P25095 whole entry): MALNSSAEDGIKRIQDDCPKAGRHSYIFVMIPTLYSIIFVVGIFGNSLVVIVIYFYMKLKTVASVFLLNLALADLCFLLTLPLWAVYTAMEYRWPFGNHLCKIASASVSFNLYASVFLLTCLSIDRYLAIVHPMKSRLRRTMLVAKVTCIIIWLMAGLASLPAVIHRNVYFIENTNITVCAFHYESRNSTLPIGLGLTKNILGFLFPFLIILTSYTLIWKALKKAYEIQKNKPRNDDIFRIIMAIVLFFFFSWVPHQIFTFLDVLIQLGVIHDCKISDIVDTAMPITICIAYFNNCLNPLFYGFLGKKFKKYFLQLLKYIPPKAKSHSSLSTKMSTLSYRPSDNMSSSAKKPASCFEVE
Procedure, shortened: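 Rat liver membranes were incubated with [125I]-saralasin to measure angiotensin II type 1 receptor binding. Nonspecific binding was defined with 1 µM angiotensin.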

[16] = Cmax value after oral dose of […]; format: ADME, organism-based; details: in vivo
[17] = Plasma clearance after intravenous dose of 3.87 mg/kg; format: ADME, organism-based; set-up: dose 3.87 mg/kg, route intravenous; details: read-out: Clp
Procedure, shortened: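 Male Sprague-Dawley-derived rats received a slow iv bolus into the jugular vein of the compound in normal saline (1 mL/kg). Tail-vein heparinized blood was drawn from 0.1 to 24 h and assayed by reverse-phase HPLC after liquid-liquid extraction. Total plasma clearance was calculated as dose divided by AUC and reported as mean (SEM).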

[18] = Bioavailability after oral dose of […]; format: ADME, organism-based; details: eutheria, in vivo
[19] = system: Rattus norvegicus; assay: % decrease in blood pressure after 4 hours in male rats at a dose of 1 mg/kg by using Renal artery hypertensive model; format: functional; procedure, shortened: as §2
[20] = Bioavailability after oral dose of 10 mg/kg; format: ADME, organism-based; details: eutheria, in vivo; procedure, shortened: as §1
[21] = Tmax value after oral dose of 10 mg/kg; format: ADME, organism-based; set-up: dose 10 mg/kg, route oral; details: in vivo; procedure, shortened: as §3

CCc1cc(OCc2ccc(-c3ccccc3-c3nn[nH]n3)cc2)c2nc(OC(C)C)ccc2n1
Kb [1]: 100 pM

CCCCN(Cc1ccc(-c2ccccc2-c2nn[nH]n2)cc1)c1ncncc1C(=O)O.Cl
Cmax [2]: 510 ng/mL | Decrease in blood pressure [3]: 41% | half-life [4]: 1.5 h | AUC [5]: 2.38 µg/h/mL | Vd [6]: 0.08 L/kg | Tmax [7]: 1.3 h | Tmax [8]: 1.1 h | bioavailability [9]: 10.3% | Vd [10]: 0.42 L/kg | AUC [11]: 2.83 µg/h/mL | AUC [12]: 6.65 µg/h/mL | Decrease in blood pressure [13]: 18% | Cmax [14]: 840 ng/mL | Ki [15]: 1770 pM | Cmax [16]: 1470 ng/mL | clearance [17]: 0.85 mL/min | bioavailability [18]: 4.8% | Decrease in blood pressure [19]: 10% | bioavailability [20]: 4.8% | Tmax [21]: 0.9 h
